MrgX1 ag – human MrgX1 receptor agonism, primary screen. Q96LB2. MrgX1-HEK293 cells, Fluo-4 calcium fluorescence, agonist mode; hits give high values. B-score at 10 µM. 0.44% of 310,000 active. AID 588627;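 active = calcium response B-score plate-corrected fluorescence ratio at least 3 library SD, with starting fluorescence B-score inside 5 SD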
Target sequence (Q96LB2 whole entry, looked up): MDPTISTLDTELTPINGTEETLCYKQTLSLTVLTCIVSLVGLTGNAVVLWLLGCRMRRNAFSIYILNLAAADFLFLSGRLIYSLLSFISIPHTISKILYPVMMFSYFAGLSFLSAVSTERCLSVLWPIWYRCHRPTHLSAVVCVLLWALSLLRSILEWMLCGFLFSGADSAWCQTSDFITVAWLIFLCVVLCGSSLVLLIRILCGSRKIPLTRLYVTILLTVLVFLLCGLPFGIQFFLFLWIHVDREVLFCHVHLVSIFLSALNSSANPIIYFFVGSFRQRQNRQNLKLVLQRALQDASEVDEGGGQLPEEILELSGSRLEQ
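System – MrgX1-expressing HEK293 cells · Incubation – cells plated overnight, dye loaded 0.5 h 37 °C, 0.5 h room temperature · Technique – kinetic Fluo-4 NW fluorescence of intracellular calcium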
MrgX1 PAM – allosterically activates human MrgX1 receptor signaling; Q96LB2; MrgX1-HEK293, Fluo-4 calcium flux, FDSS; hits give high values; B-score at 10 µM; 0.63% of 310,000 active; AID 588675;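 active = plate-corrected calcium response at least 3 library SD above typical, normal starting fluorescence, not activating the receptor alone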;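 also: compound read alongside a low EC10 to EC30 dose of BAM8-22 agonist; peak minus trough fluorescence over baseline measured at the second addition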
MrgX1 antag – human MrgX1 receptor antagonism, primary screen; MRGX1-HEK293 calcium flux, Fluo-4, BAM8-22 antagonism; hits give low values; 1.3% of 310,000 active; AID 588676; Q96LB2; B-score at 10 µM;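 active = calcium-response B-score plate-corrected more than 3 library SD below zero, starting fluorescence within 5 deviations, no agonist response on first addition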;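 also: peak minus trough fluorescence over baseline after final BAM8-22 challenge near maximal dose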
RGS4 pot – RGS4 potentiation or activation; HEK293 M3R/inducible RGS4, carbachol calcium flux Fluo4; hits give low values; B-score at 10 µM; 0.92% of 310,000 active; AID 463111;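 active = B-score of the integrated calcium signal more than 4 SD below the library mean, with starting fluorescence not abnormally high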;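 also: negative B-score means reduced calcium response which marks RGS4 activation or potentiation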
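System: HEK293 FlpIn-TREx cells, stable M3R, doxycycline-inducible RGS4. Timing: overnight RGS4 induction, 30 min dye load 37 °C, 20 min compound RT. Also added: carbachol, ECmax concentration. Measured by: Fluo4 fluorescence kinetic imaging of calcium. Evaluation: integrated calcium ratio converted to B score.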
RGS4 block – human RGS4 inhibition. P49798. HEK293 M3R/RGS4 inducible, Fluo-4 calcium flux; hits give high values; triggered by carbachol at its EC20. B-score at 10 µM. 0.45% of 310,000 active;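 active = B-score, a plate-corrected calcium signal, over three deviations above library mean, with baseline fluorescence within five deviations of library mean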;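 also: RGS4 expression induced by doxycycline in cells with stable M3 receptor; B-score is computed from the integrated fluorescence ratio over baseline after carbachol; higher B-score means a larger calcium signal and so more RGS4 inhibition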
Target sequence (P49798 whole entry, looked up): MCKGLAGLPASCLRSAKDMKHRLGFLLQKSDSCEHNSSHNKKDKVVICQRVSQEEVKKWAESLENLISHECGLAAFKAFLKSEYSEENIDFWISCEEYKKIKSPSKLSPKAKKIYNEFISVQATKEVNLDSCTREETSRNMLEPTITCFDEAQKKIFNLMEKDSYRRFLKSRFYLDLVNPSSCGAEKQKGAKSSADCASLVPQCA
RGS4 act valid – RGS4 activation, validation assay | shares compounds with RGS4 pot | HEK293 M3R/RGS4 inducible, carbachol calcium flux Fluo4 | inhibition, % at 10 µM | 89% of 1,100 active;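 active = inhibition above 3 SD of the buffer control wells, cut at about 41% in these data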;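 also: signal is the integrated peak-minus-minimum Fluo4 fluorescence over baseline ratio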
M3R Ca counter – RGS4 activator counter-screen hit in non-induced cells; HEK293 M3R non-induced RGS4, Fluo4 calcium flux; after carbachol challenge at its EC90; shares compounds with RGS4 pot; AID 602283; 82% of 1,100 active; inhibition, % at 10 µM;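 active = inhibition exceeding 3 SD of buffer-only control wells, cut at about 26% in these data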;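 also: percent drop in integrated peak-minus-baseline over baseline Fluo4 ratio after carbachol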
Active calls of the source: *; i = inactive; x = no result given. Most compounds without a hit are left out; they make up all but 3.5% or so of the library.

SMILES | MrgX1 ag | MrgX1 PAM | MrgX1 antag | RGS4 pot | RGS4 block | RGS4 act valid | M3R Ca counter
O=C(OCCN1CCCC1)C1(c2ccccc2)CCCC1 | x | x | x | -9.27* | i | 94.0* | 92.8*
Cc1cc(/C=C(\C#N)C(=O)N2CCCCC2)cc(C)c1O | i | i | i | i | i | x | x
Cc1ccc(Cl)cc1N1CCN(C(=O)CCCn2c(=O)c3cccn3c3cccnc32)CC1 | i | i | i | -7.89* | i | 84.0* | 49.8*
Cc1cc2c3c(c1)C(C)CC(C)(C)N3C(=O)C2=O (stereo unspecified) | i | i | i | i | i | x | x
COc1ccc(CNC(=O)C(C#N)c2nc3ccccc3nc2N2CCN(C)CC2)cc1 (stereo unspecified) | i | i | i | i | i | x | x
C=CCn1c(SCC(=O)c2cccs2)nc2sc(C)c(C)c2c1=O | i | i | i | -9.43* | i | 91.5* | 38.3*
COc1cc(NC(=O)Nc2cccc(Cl)c2)c(OC)cc1NC(=O)CN1CCCCC1 | i | i | i | -10.7* | i | 38.0* | 0.0
CCCCOc1ccc(C(O)C(CN2CCCCC2)c2ccccc2)cc1 (stereo unspecified) | i | i | i | -7.61* | i | 58.0* | 83.8*
O=C(NCCOc1ccc(F)cc1)c1ccccc1SCc1ccccc1 | i | i | i | -7.71* | i | 92.5* | 73.8*
O=C(NCc1ccc2c(c1)OCO2)c1ccc2c(c1)N(Cc1c(F)cccc1Cl)C(=O)CS2 | i | i | i | -7.74* | i | 93.0* | 59.8*
CC(C)(C)NC(=O)COC(=O)c1c2c(nc3ccccc13)CCC2 | i | i | i | -9.55* | i | 43.5* | 0.0
COc1ccc(CCNC(=O)C(=O)NCC2CCCN2S(=O)(=O)c2ccccc2)cc1 (stereo unspecified) | i | i | i | -12.1* | i | 87.5* | 54.3*
CC(=O)c1ccc(-n2c(SCC(=O)c3c[nH]c4ccccc34)nc3ccccc3c2=O)cc1 | i | i | i | i | i | x | x
CC(=O)c1cccc(NC(=O)CSc2nnc(C(C)N(C)C)n2Cc2ccccc2)c1 (stereo unspecified) | i | i | i | i | i | x | x
CN(C)CCNC(=O)c1cc2c(s1)-c1ccc(Cl)cc1SC2 | i | i | i | -12.7* | i | 94.5* | 92.8*
CCCCc1nc2cc(C(=O)NCc3nccn3CC)ccc2o1 | i | i | i | -9.07* | i | 92.5* | 78.3*
Cc1ccc(CNC(=O)C2CCN(S(=O)(=O)N3CCC4(CC3)OCCO4)CC2)cc1 | i | i | i | i | i | x | x
CCCN1CCc2c(sc(NC(=O)c3ccc(S(=O)(=O)N(C)c4ccccc4)cc3)c2C(=O)NC)C1 | i | i | i | -9.53* | i | 84.0* | 52.3*
CCc1ccc([C@@H]2C[C@H]3CN(Cc4ccccc4OC)C(=O)[C@]34CCCN24)cc1 | i | i | i | -9.54* | i | 79.0* | 29.8*
Cc1c(C)n(Cc2ccccc2)c2ncnc(NCCCN(C)C)c12 | i | i | i | -9.44* | i | 70.0* | 83.8*
COC(=O)c1cc(NC(=O)CN(c2ccc(OC)cc2)S(=O)(=O)c2ccc(F)cc2)ccc1Cl | x | x | x | i | i | x | x
CCN(CC)CCCN(C(=O)c1cccs1)c1nc(-c2ccc(OC)cc2)cs1 | i | i | i | -11.2* | i | 90.5* | 30.8*
COc1ccc(N(C)C(=O)c2ccc(NC(=O)CCS(=O)(=O)c3cccs3)cc2)cc1 | i | i | i | i | i | x | x
COc1ccc(C2C(C(=O)c3ccco3)=C(O)C(=O)N2c2nnc(C)s2)cc1 (stereo unspecified) | i | i | i | i | i | x | x
CC(Cc1cccs1)NC(=S)Nc1ccc(Cl)cc1 (stereo unspecified) | i | i | i | -8.03* | i | 48.5* | 83.8*
SMILES | MrgX1 ag | MrgX1 PAM | MrgX1 antag | RGS4 pot | RGS4 block | RGS4 act valid | M3R Ca counter
S=C(NCCc1cccc(Cl)c1)NC1CCCCC1 | i | i | i | i | i | x | x
COc1cccc(C2C3CN(C)CC=C3C(C#N)=C(N)C2(C#N)C#N)c1OC (stereo unspecified) | i | i | i | -7.97* | i | 53.5* | 45.8*
COCCNC(=O)/C(C#N)=C/c1c(N2CC(C)OC(C)C2)nc2ccccn2c1=O (stereo unspecified) | i | i | i | i | i | x | x
CCC(C)NC(=O)Cn1cnc2sc(C)c(S(=O)(=O)N3CCCCC3)c2c1=O (stereo unspecified) | i | i | i | i | i | x | x
COc1cccc(-c2c(C(=O)N/N=C/c3ccc(C)s3)nnn2-c2nonc2N)c1 | i | i | i | i | i | x | x
COc1ccccc1N(C(=O)CCl)c1cn(C(C)=O)c2ccccc12 | i | i | i | -8.85* | i | 0.0 | 0.0
CCN(CC)CCNC(=O)c1cc2c(=O)n(CC)c3ccccc3c2s1 | i | i | i | -8.44* | i | 54.0* | 83.8*
CC(O)(C#CCN1CCCCCC1)c1ccccc1 (stereo unspecified) | i | i | i | -9.75* | i | 66.0* | 83.8*
Cc1ccc(C(C)C)c(OCCCNCc2cccnc2)c1 | i | i | i | -8.7* | i | 91.5* | 59.8*
COc1cccc(N2CCN(C3CC(=O)N(c4ccc(F)c(Cl)c4)C3=O)CC2)c1 (stereo unspecified) | i | i | i | i | i | x | x
CC1(C)Cc2c(C#N)c(N3CCOCC3)nc(-c3ccccc3)c2CO1 | i | i | i | i | i | x | x
COc1ccc(C(=O)NCCCn2ccnc2)cc1 | i | i | i | i | i | x | x
Cc1nccn1CC(O)Cn1c2ccccc2c2ccccc21 (stereo unspecified) | i | i | i | -7.68* | i | 85.5* | 29.3*
O=C(Nc1ccc2c(c1)OCCO2)c1cccc2nc3ccccc3nc12 | i | i | i | -9.28* | i | 85.5* | 52.3*
C=C(C)CSc1nc2sc3c(c2c(=O)n1C1CCCCC1)CCN(C)C3 | i | i | i | -7.77* | i | 93.0* | 85.8*
COc1cc2c(cc1OC)C(c1ccccc1C)CC(=O)N2 (stereo unspecified) | i | i | i | i | i | x | x
OC(C#CCN1CCCCCC1)(c1ccccc1)c1cccnc1 (stereo unspecified) | i | i | i | i | i | x | x
Cc1ccc(S(=O)(=O)n2c(N)nc3ccccc32)cc1 | i | i | i | -7.77* | i | 91.5* | 96.3*

Compound activity from PubChem.
